Data from ChEMBL document CHEMBL4715754, “Slowing down fat digestion and absorption by an oxadiazolone inhibitor targeting selectively gastric lipolysis” (2016).
Active and inactive are the calls of the source. The calls are words filed in the database; no cut-off is given here.

How the values were obtained:
[1] = biological target: T1, Pancreatic triacylglycerol lipase (Sus scrofa) (UniProt P00591); experiment: Inhibition of porcine pancreatic lipase preincubated for 30 mins at 25 degreeC
T1 sequence (whole entry): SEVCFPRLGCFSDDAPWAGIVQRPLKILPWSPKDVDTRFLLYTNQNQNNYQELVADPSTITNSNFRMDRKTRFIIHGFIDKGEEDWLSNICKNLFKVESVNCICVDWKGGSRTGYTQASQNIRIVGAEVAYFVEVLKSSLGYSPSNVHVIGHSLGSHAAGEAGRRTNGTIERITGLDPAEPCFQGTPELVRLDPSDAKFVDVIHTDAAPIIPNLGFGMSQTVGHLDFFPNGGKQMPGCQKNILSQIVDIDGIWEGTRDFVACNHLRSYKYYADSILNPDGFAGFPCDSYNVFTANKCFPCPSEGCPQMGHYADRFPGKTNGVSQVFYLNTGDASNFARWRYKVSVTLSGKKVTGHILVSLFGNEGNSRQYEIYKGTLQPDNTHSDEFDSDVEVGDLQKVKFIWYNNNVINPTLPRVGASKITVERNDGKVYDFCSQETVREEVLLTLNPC
Procedure, shortened: (§1)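 Pancreatic lipase from human pancreatic juice (54 µg/mL HPL stock) or porcine pancreatic extract (32 µg/mL PPL stock) was held in 10 mM MES pH 7.0, 150 mM NaCl. It was pre-incubated with inhibitor from DMSO stock for 30 min at 25 °C with 4 mM NaTDC at varied molar excess. Residual activity was read by pH-stat on tributyrin at 37 °C, pH 8.0, with 2 mM CaCl₂ and 4 mM NaTDC. x_I50 was taken from residual activity; DMSO-only controls were run.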

[2] = biological target: T2, Pancreatic lipase-related protein 2 (Cavia porcellus) (UniProt P81139); experiment: Inhibition of recombinant guinea pig PL-RP2 expressed in Aspergillus oryzae at 20:1 molar excess compound concentration preincubated for 30 mins at 25 degreeC relative to control
T2 sequence (whole entry): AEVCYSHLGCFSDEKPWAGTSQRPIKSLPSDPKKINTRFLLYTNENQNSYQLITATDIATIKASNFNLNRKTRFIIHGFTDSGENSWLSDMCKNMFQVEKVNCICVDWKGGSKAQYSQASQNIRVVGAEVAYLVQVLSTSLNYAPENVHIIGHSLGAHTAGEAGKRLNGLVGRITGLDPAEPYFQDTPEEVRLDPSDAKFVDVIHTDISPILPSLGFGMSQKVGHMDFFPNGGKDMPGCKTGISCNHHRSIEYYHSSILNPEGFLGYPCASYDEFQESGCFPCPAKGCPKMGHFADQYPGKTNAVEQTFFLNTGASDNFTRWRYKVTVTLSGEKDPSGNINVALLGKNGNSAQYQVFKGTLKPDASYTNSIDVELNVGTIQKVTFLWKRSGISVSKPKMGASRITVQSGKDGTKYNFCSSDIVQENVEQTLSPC

[3] = biological target: T1, Pancreatic triacylglycerol lipase (Sus scrofa); experiment: Inhibition of porcine pancreatic lipase at 400:1 molar excess compound concentration preincubated for 30 mins at 25 degreeC relative to control; procedure, shortened: as §1
[4] = biological target: T3, Gastric triacylglycerol lipase (Canis lupus familiaris) (UniProt P80035); experiment: Inhibition of recombinant dog gastric lipase at 20:1 molar excess compound concentration preincubated for 30 mins at 25 degreeC relative to control
T3 sequence (whole entry): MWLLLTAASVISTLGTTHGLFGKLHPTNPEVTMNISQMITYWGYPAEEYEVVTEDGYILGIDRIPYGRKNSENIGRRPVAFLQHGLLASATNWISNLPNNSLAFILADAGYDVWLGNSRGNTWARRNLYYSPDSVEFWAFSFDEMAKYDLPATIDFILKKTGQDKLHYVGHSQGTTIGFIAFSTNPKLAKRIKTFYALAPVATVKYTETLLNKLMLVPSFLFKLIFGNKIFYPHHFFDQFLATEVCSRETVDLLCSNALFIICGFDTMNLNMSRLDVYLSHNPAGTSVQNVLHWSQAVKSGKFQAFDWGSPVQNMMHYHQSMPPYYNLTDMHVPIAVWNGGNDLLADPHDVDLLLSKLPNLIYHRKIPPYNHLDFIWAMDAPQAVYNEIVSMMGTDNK

[5] = biological target: T3, Gastric triacylglycerol lipase (Canis lupus familiaris); experiment: Inhibition of recombinant dog gastric lipase at 4:1 molar excess compound concentration preincubated for 30 mins at 25 degreeC relative to control
[6] = biological target: T4, Pancreatic triacylglycerol lipase (Homo sapiens) (UniProt P16233); experiment: Inhibition of human pancreatic lipase preincubated for 30 mins at 25 degreeC; procedure, shortened: as §1
T4 sequence (whole entry): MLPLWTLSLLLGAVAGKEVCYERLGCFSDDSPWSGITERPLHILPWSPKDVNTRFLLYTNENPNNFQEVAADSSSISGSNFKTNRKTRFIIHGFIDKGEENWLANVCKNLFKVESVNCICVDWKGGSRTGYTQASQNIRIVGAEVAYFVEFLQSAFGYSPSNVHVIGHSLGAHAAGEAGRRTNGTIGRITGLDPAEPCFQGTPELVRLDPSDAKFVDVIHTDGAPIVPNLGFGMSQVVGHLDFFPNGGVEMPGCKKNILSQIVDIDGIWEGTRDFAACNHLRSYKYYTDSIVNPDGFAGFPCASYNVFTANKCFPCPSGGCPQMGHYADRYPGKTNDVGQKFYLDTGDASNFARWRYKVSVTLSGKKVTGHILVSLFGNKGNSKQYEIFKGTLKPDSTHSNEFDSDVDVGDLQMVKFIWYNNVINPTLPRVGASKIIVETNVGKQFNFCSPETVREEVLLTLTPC

[7] = biological target: T2, Pancreatic lipase-related protein 2 (Cavia porcellus); experiment: Inhibition of recombinant guinea pig PL-RP2 expressed in Aspergillus oryzae at 4:1 molar excess compound concentration preincubated for 30 mins at 25 degreeC relative to control
[8] = biological target: T4, Pancreatic triacylglycerol lipase (Homo sapiens); experiment: Inhibition of human pancreatic lipase at 400:1 molar excess compound concentration preincubated for 30 mins at 25 degreeC relative to control; procedure, shortened: as §1
[9] = biological target: T2, Pancreatic lipase-related protein 2 (Cavia porcellus); experiment: Inhibition of recombinant guinea pig PL-RP2 expressed in Aspergillus oryzae preincubated for 30 mins at 25 degreeC
[10] = biological target: T3, Gastric triacylglycerol lipase (Canis lupus familiaris); experiment: Inhibition of recombinant dog gastric lipase preincubated for 30 mins at 25 degreeC
[11] = biological target: T1, Pancreatic triacylglycerol lipase (Sus scrofa); experiment: Inhibition of porcine pancreatic lipase at 400:1 molar excess compound concentration preincubated for 120 mins at 25 degreeC
[12] = biological target: T4, Pancreatic triacylglycerol lipase (Homo sapiens); experiment: Inhibition of human pancreatic lipase at 400:1 molar excess compound concentration preincubated for 120 mins at 25 degreeC

Row | SMILES | XI50 [1] [molar excess] | inhibition [2] [%] | inhibition [3] [%] | inhibition [4] [%] | inhibition [5] [%] | XI50 [6] [molar excess] | inhibition [7] [%] | inhibition [8] [%] | XI50 [9] [molar excess] | XI50 [10] [molar excess] | inhibition [11] | inhibition [12]
1 | CCCCCCOc1nn(-c2cccc(Oc3ccccc3)c2)c(=O)o1 | > 400 | 91.3 | 27.2 | 65.9 | 43.5 | > 400 | 90.7 | 17.1 | 1.09 | 4.92 | – | –
2 | CCCCOc1nn(-c2cccc(Oc3ccccc3)c2)c(=O)o1 | > 400 | 43.8 | 19.7 | 77.5 | 41.5 | > 400 | 42.4 | 19.1 | > 40 | 5.33 | – | –
3 | COc1nn(-c2ccc(Oc3ccccc3)cc2)c(=O)o1 | > 400 | – | – | – | – | – | – | 4 | – | – | – | –
4 | CC(C)COc1nn(-c2cccc(Oc3ccccc3)c2)c(=O)o1 | > 400 | 76 | 20.6 | 69.6 | 35.2 | > 400 | 73.6 | 21.2 | 0.52 | 5.51 | – | –
5 | CCOc1nn(-c2cccc(Oc3ccccc3)c2)c(=O)o1 | > 400 | 27.7 | 19 | 83 | 33.6 | > 400 | 27.4 | 18.8 | > 40 | 6.08 | – | –
6 | CCCCCCCCCCOc1nn(-c2cccc(Oc3ccccc3)c2)c(=O)o1 | > 400 | 57.4 | 32.5 | 37.7 | 14.6 | > 400 | 56.4 | 20.1 | 2.72 | > 100 | – | –
7 | CCCCCCCCOc1nn(-c2cccc(Oc3ccccc3)c2)c(=O)o1 | > 400 | 63 | 19.9 | 70.5 | 53.9 | > 400 | 62.3 | 25.7 | 1.47 | 3.99 | – | –
8 | COCCOc1nn(-c2cccc(Oc3ccccc3)c2)c(=O)o1 | > 400 | 67.8 | 15.5 | 69.1 | 18.1 | > 400 | 60.3 | 20 | 1.7 | 11.8 | – | –
9 | COc1nn(-c2ccccc2)c(=O)o1 | – | – | 90.6 | – | – | > 400 | – | 25.6 | – | – | – | –
10 | COc1nn(-c2cccc(Oc3ccccc3)c2)c(=O)o1 | – | – | – | – | – | – | – | 49.1 | – | – | inactive | inactive
11 | CCCCC(CC)COc1nn(-c2cccc(Oc3ccccc3)c2)c(=O)o1 (stereo not drawn) | > 400 | 54.8 | 18.9 | 27.6 | 21.6 | > 400 | 47.9 | 22.4 | 2.8 | > 100 | – | –
12 | CCCCCCCCCCCCOc1nn(-c2cccc(Oc3ccccc3)c2)c(=O)o1 | > 400 | 54.4 | 27.9 | 68.2 | 44.1 | > 400 | 53.1 | 29.1 | 1.17 | 4.57 | – | –
